Assay results pooled from the literature.
Each line is one published result; the experiments were not run side by side. pEC50, pIC50, pKi: −log10 of the molar value.
Target: Sodium-dependent noradrenaline transporter (SLC6A2, Homo sapiens, UniProt P23975)

C[C@@H](NC(=O)[C@@H](N)Cc1ccc(O)cc1)C(=O)NCC(=O)N[C@@H](Cc1ccccc1)C(=O)N(C)CCC[C@@]1(c2ccc(F)cc2)OCc2cc(C#N)ccc21 — pKi (ligand displacement, radioligand): 6.12
C=CCN1CC[C@]23c4c5ccc(O)c4O[C@H]2C(=O)CC[C@]3(O)[C@H]1C5 — pKi (ligand displacement, radioligand): < 5.15
COc1cc(C(=O)N2CC[C@@H](O)[C@@H](N)C2)cc2nc(-c3cc4ccccc4n3CC3CC3)n(C)c12 — pIC50 (transporter uptake, inhibitor): 4.70
CN[C@@H](C)C(=O)c1ccccc1 — pEC50 (calcium signal, agonist, fluorescence): 6.92
CNc1nc(C#Cc2ccc(Br)s2)nc2c1ncn2[C@H]1[C@H](O)[C@H](O)[C@]2(C(=O)OC)C[C@H]12 — pKi (ligand displacement, radioligand; cell membranes): < 5.00
CNC(C)(C)C(=O)c1ccccc1 — pEC50 (calcium signal, agonist, fluorescence): 6.82
CNc1nc(C#Cc2ccc(Cl)s2)nc2c1ncn2[C@@H]1O[C@H](C(=O)OC)[C@@H](O)[C@H]1O — pKi (ligand displacement, radioligand; cell membranes): < 5.00
CCCC[C@@H](NC(=O)[C@@H](N)Cc1ccc(O)cc1)C(=O)NCC(=O)N[C@@H](Cc1ccc(F)cc1)C(=O)N(C)CCC[C@@]1(c2ccc(F)cc2)OCc2cc(C#N)ccc21 — pKi (ligand displacement, radioligand): 5.62
C[C@H](N)Cn1ncc2ccc3c(c21)CCCO3 — pKi (ligand displacement, radioligand): < 4.00
